Experimental data reported in the EternaBench riboswitch data.

System: MS2 coat protein
Assay: apparent Kd, MS2 coat protein; higher = weaker binding; RNA-MaP array; FMN 200 µM where present
Method in brief: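 Each design was made on Illumina sequencing-chip clusters by stalled E. coli RNA polymerase and titrated with SNAP-549-labelled MS2 coat protein from 0.7 or 1.5 nM, doubling to 3 µM, in the absence and then the presence of constant ligand. The buffer was 100 mM Tris-HCl pH 7.5, 80 mM KCl, 4 mM MgCl2, BSA, DTT, yeast tRNA and Tween-20. The apparent Kd is the median of filtered per-cluster fits of binding curves, with green signal normalised to red-channel RNA signal and control-cluster median Fmax.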

[1] = designed as: OFF switch for flavin mononucleotide, no ligand
[2] = ligand present: flavin mononucleotide, designed as: OFF switch for flavin mononucleotide
[3] = designed as: ON switch for flavin mononucleotide, no ligand
[4] = ligand present: flavin mononucleotide, designed as: ON switch for flavin mononucleotide

Row | Sequence | apparent Kd [1] [nM] | apparent Kd [2] [nM] | apparent Kd [3] [nM] | apparent Kd [4] [nM]
1 | AUCAGCUCGUCAGGAUAUACGUCACUGCGUCAGCAGUGUGGCAAGAUCACAUGAGGAUCACCCAUGUAGAAGGGACGAGCUGAU | 21.2 | 399 | – | –
2 | UCAAUCAUGUAAGGAUAUGCAGCCGAAACGGCUGCAGAAGGUACUAUAAUUACAUGAGGAUCACCCAUGUUAUAAAAUUUAUAU | – | – | 169 | 35.2
3 | CGAAACUACGAGAAGGACAUGUGGUCCUUCAGUUACAUGAGGAUCACCCAUGUAGGAUAUCGUAGUUUCAGGAUCGUGAGAUCC | 58.6 | 16.6 | – | –
4 | GUAUGAUUAAGAGGAUAUAUACAACAUGAGGAUCACCCAUGUACCCGUGUAGUAGAAGGUUUGUUUUUAUAUAAUAAUAUAAUU | – | – | 26.6 | 19.1
5 | GGUACUCAAAGAGUACUGUUUUGAACAUGAGGAUCACCCAUGUAGGAUAUGCGAGUUUUGAAUUUGCAGAAGGACAUUUUUAGC | 17.2 | 18.9 | – | –
6 | GGAUAGGACAGAGGAUAUACGUGCUAGAGAUACUAGCAAAAUUUCCUCACAUGAGGAUCACCCAUGUAGAAGGCUGUCUUAUCG | 16 | 191 | – | –
7 | GUGUAGAUAGGAUAUACGAGAGUCUAGCGAAGCUAGAUUCUACAUGAGGAUCACCCAUGUAGAAGGGUCUACAC | 16.5 | 19.2 | – | –
8 | UCGCGGGUGCAGAAGGGAUAGGCCUAUUUUCGUGGUGUCCAAACUUAACAUGAGGAUCACCCAUGUCAGGAUAUGCCCACGCGA | 29.5 | 52.7 | – | –
9 | CCCUGUGGAGGAUAUUGCAAAGGUGACAUGAGGAUCACCCAUGUUGGACGUUAAGCACUGCAAGAAGGCCGGUUGA | 50 | 24.5 | – | –
10 | UUAUUUUUACAGAAGGUUUAAUAAUAUGUAUGAGAAGGAUAUGUAACAUGAGGAUCACCCAUGUUUUAUUUAUAUGAGGAUCAU | – | 9.31 | – | –
11 | CGCUAAGAGAACUAUUAGAGAAGACAUGAGGAUCACCCAUGUAGAAGGACAACGGAAUAAACGUUGUAGGAUAUACACUUAGCG | 22.6 | 17 | – | –
12 | UGUAUGUAGGCAGGAUAUACAUGAAUAUAUAUGAUGUAGUAUGAUGUAACAUGAGGAUCACCCAUGUAGAAGGGCCGGUGUAUG | 69.2 | 154 | – | –
13 | AGACAUGUCCGAGGAUAUCUGGAAACAUUUCCAAGAGAAGGCGGACAUGAGGAUCACCCAUGUCUCUCCUCAUCAAAUCCAAGU | 10.7 | 90.9 | – | –
14 | CGUAUAUGGGAGAAGGCAUGUUCCAAAGGGCCAUGAGGAUAUCCUAAGUGUACGCUUUGCGACAUGAGGAUCACCCAUGUAGCA | – | – | 8.95 | 6.34
15 | GUAGCAUACCAAGGAUAUUCAGGGCUUGGAUAGACAUGAGGAUCACCCAUGUGGCGAAAGUCAAGGGAGAAGGUGGUAUGCUAC | – | – | 17.6 | 13.4
16 | UAAUAUAUACAAGGAUAUCAAUUAUAUACACAUCCUACAUGAGGAUCACCCAUGUUUUAUUUUUUUGAGAAGGUGUAUUGUCGG | – | – | 20.4 | 29.1
17 | AACAAGUUAGGAUAUGCUGCUCGUCACAAAAGUGAUGAGUAGCAGAAGGAACAUGAGGAUCACCCAUGUAAAGA | 29.3 | 23.7 | – | –
18 | GGGUGACAUGAGGAUCACCCAUGUCAGGAUAUUGAGCUUGAGCUGAAAAGUUCGAGUUCGAGAAGGGACUGCCC | 52 | 229 | – | –
19 | CGCAUGCGUAGUAUUAGUUGCUGACAGGAUAUGACAUGAGGAUCACCCAUGUGAAAUAAGAAGAGUCAGAAGGGUCACGAUGCG | 16.8 | 9.58 | – | –
20 | UAUAUACAUGAGGAUCACCCAUGUAAGGAUAUGCAUUAUUAUUAUUAUUAUUAUUAUUGCAGAAGGUACAAUAU | 40.7 | 39.3 | – | –
21 | GGGUACAUCGGAGGAUAUCAUGUAAAUACAUGAGGAUCACCCAUGUCGAUGGAGACAUCGGAGAUUGAGAAGGCCGAUGUUCCG | – | – | 202 | 9.84
22 | UCCUCGUAGUAGAAGGGCGGCCGAAAUCUGCACGCAGGAUAUACAUGAGGAUCACCCAUGUACUGAGCUGAAGAGCACUUGGAA | 11.5 | 29.5 | – | –
23 | GACAUCGCAGGAUAUUAUUGUUUGUACAUGAGGAUCACCCAUGUUAAUUGGGUUAAUGUUUAAGAAGGGCGGUGUC | 642 | 557 | – | –
24 | UUUAUGUCAGGAUAUGAUUAGAUCUACUUUUGUAGAUCUAAUCAGAAGGGACAUGAGGAUCACCCAUGUUUUUU | 44.8 | 252 | – | –
25 | UAGCAGUAGGGAGGAUAUGCGAAAGGAAGGCCCGCAGAAGGCCUUACAUGAGGAUCACCCAUGUAGGAUGCCUGGGUGGUGCCC | 13.8 | 20.3 | – | –
26 | AACUGACGACGUCAGUUGCGUAGGCAGGAUAUACAUGAGGAUCACCCAUGUGCAUGAUGCUACGAGUAGAAGGGCCGAGGCGAU | 6.15 | 11.2 | – | –
27 | CCCACGAAAGUCGAACGAUGAUGGAGAAGGACUAUAACAUGACAUGAGGAUCACCCAUGUGCCAAGUAGGAUAUCCAUCAUGGG | 5.97 | 5.34 | – | –
28 | GUCAGCUCGUGAGGAUAUACAACACUGCUUCGGCAGUGUAUUAAGAUCACAUGAGGAUCACCCAUGUAGAAGGCACGAGCGGAU | 14.4 | 244 | – | –
